Activity calls are given as the source filed them. The rule behind the calls is not given here.
Columns and labels:
NIH3T3 [1] = test: Antitumor activity against mouse NIH/3T3 cells expressing TPR/Met allografted in mouse assessed as tumor growth inhibition at 100 mg/kg, po qd administered for 2 weeks measured twice per week relative to vehicle-treated control; format: functional; conditions: NIH3T3, 336 h, read-out: TGI
Method in brief: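 Tumor fragments (1 mm³) implanted s.c. in right flank of nude mice by trocar. Randomized at 100–150 mm³ tumor volume. Dosed orally 7 days/week for 2 weeks; vehicle controls. Calipers twice weekly; TV = length×width²/2. Inhibition = 100%×{1−[(T day14−T day0)/(C day14−C day0)]}. n = 6/group, Student's t-test.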

[2] = molecular target: Hepatocyte growth factor receptor (Canis lupus familiaris) (UniProt Q75ZY9); test: Inhibition of c-Met in MDCK cells assessed as HGF-induced cell motility at 0.3 to 3 uM after 1 to 10 hrs by wound-healing assay; format: cell-based
Method in brief: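 MDCK monolayers in 12-well plates, pre-incubated 30 min serum-free. Scratch wound made with micropipette and washed, then compound added with or without 50 ng/mL recombinant human HGF at 37°C. Phase-contrast images at 0 and 10 h.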

BaF3 = test: Induction of cell cycle arrest in mouse BAF3 cells expressing TPR/Met fusion protein assessed as accumulation at G1 phase at 1 uM after 24 hrs by propidium iodide staining-based FACS analysis (reference value: 26.6%); format: functional
MKN-45 = test: Induction of cell cycle arrest in human MKN45 cells assessed as accumulation at G1 phase at 1 uM after 24 hrs by propidium iodide staining-based FACS analysis (reference value: 39.1%); format: functional
HCT-116 = test: Antiproliferative activity against human HCT116 cells after 72 hrs; conditions: HCT-116, 72 h
NIH3T3 [3] = test: Antiproliferative activity against mouse NIH/3T3 cells expressing TPR/Met fusion protein after 72 hrs; format: functional, cell-based; conditions: NIH3T3, 72 h
Method in brief: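 Cells seeded in 96-well plates, exposed next day to a range of compound concentrations and cultured 72 h; proliferation read by sulforhodamine B or CCK-8. IC50 as mean ± SD (μM) from three separate experiments.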

SK-OV-3 = test: Antiproliferative activity against human SKOV3 cells after 72 hrs; conditions: SK-OV-3, 72 h
MCF7 = test: Antiproliferative activity against human MCF7 cells after 72 hrs; conditions: MCF7, 72 h
SNU-5 = test: Antiproliferative activity against human SNU5 cells after 72 hrs; conditions: SNU-5, 72 h
[4] = molecular target: T1, TPR/MET fusion protein (Mus musculus) (UniProt P16056+F6ZDS4); test: Inhibition of TPR/Met in mouse NIH3T3 cells assessed as inhibition of p44/42 phosphorylation at 0.08 to 10 uM after 2 hrs by Western blotting analysis; format: cell-based
Method in brief: (§1)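 Cells grown to exponential phase, treated with compound 2 h at 37°C, lysed in 1× SDS sample buffer, resolved on 10% SDS-PAGE and transferred to nitrocellulose for immunoblotting.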

[5] = molecular target: T2, Hepatocyte growth factor receptor (Homo sapiens, UniProt P08581); test: Inhibition of c-Met in human SNU5 cells assessed as inhibition of p44/42 phosphorylation at 0.16 to 20 uM after 2 hrs by Western blotting analysis; format: cell-based; conditions: SNU-5; method in brief: as §1
[6] = molecular target: T2, Hepatocyte growth factor receptor; test: Inhibition of c-Met in human EBC1 cells assessed as inhibition of p44/42 phosphorylation at 0.16 to 20 uM after 2 hrs by Western blotting analysis; format: cell-based; method in brief: as §1
[7] = molecular target: T1, TPR/MET fusion protein (Mus musculus); test: Inhibition of TPR/Met phosphorylation in mouse BAF3 cells after 2 hrs by Western blotting analysis; format: cell-based; method in brief: as §1
[8] = molecular target: T2, Hepatocyte growth factor receptor; test: Inhibition of c-Met phosphorylation in human EBC1 cells after 2 hrs by Western blotting analysis; format: cell-based
Method in brief: (§2)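 Cells grown under regular conditions to exponential phase, exposed to compound at indicated concentrations for 2 h at 37°C, lysed in 1× SDS sample buffer. Lysates resolved on 10% SDS-PAGE and transferred to nitrocellulose for immunoblotting.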

[9] = molecular target: T2, Hepatocyte growth factor receptor; test: Inhibition of c-Met phosphorylation in human SNU5 cells after 2 hrs by Western blotting analysis; format: cell-based; conditions: SNU-5; method in brief: as §2
[10] = molecular target: T2, Hepatocyte growth factor receptor; test: Inhibition of c-Met phosphorylation in human MKN45 cells after 2 hrs by Western blotting analysis; format: cell-based; conditions: MKN-45; method in brief: as §2
[11] = molecular target: Vascular endothelial growth factor receptor 1 (Homo sapiens, UniProt P17948); test: Inhibition of FLT1 (unknown origin) using poly (Glu, Tyr) 4:1 as substrate after 60 mins by ELISA
Method in brief: (§3)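 ELISA on wells precoated with 20 µg/mL poly(Glu,Tyr)4:1. Purified kinase with 10 µmol/L ATP in 50 mM HEPES pH 7.4, 50 mM MgCl₂, 0.5 mM MnCl₂, 0.2 mM Na₃VO₄, 1 mM DTT; 1% DMSO vehicle. 60 min at 37°C. Phosphotyrosine detected with PY99 antibody, then HRP anti-mouse IgG and o-phenylenediamine/H₂O₂, A490. Inhibition = [1−(A490/A490 control)]×100%; IC50 from curves.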

[12] = molecular target: Vascular endothelial growth factor receptor 2 (Homo sapiens, UniProt P35968); test: Inhibition of KDR (unknown origin) using poly (Glu, Tyr) 4:1 as substrate after 60 mins by ELISA; method in brief: as §3
Ephrin type-B receptor 2 = Ephrin type-B receptor 2 (Homo sapiens, UniProt P29323); test: Inhibition of EPHB2 (unknown origin) using poly (Glu, Tyr) 4:1 as substrate after 60 mins by ELISA; method in brief: as §3
Ephrin type-A receptor 2 = Ephrin type-A receptor 2 (Homo sapiens, UniProt P29317); test: Inhibition of EPHA2 (unknown origin) using poly (Glu, Tyr) 4:1 as substrate after 60 mins by ELISA; method in brief: as §3
[13] = molecular target: Mast/stem cell growth factor receptor Kit (Homo sapiens, UniProt P10721); test: Inhibition of c-kit (unknown origin) using poly (Glu, Tyr) 4:1 as substrate after 60 mins by ELISA
Method in brief: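 Purified kinase incubated with 10 µmol/L ATP in wells pre-coated with 20 µg/mL poly(Glu,Tyr)4:1. Reaction ran 60 min at 37°C. Phosphotyrosine detected with PY99 antibody, then HRP anti-mouse IgG and o-phenylenediamine/H₂O₂, read at 490 nm. IC50 taken from inhibition curves.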

[14] = molecular target: Platelet-derived growth factor receptor beta (Homo sapiens, UniProt P09619); test: Inhibition of PDGFRbeta (unknown origin) using poly (Glu, Tyr) 4:1 as substrate after 60 mins by ELISA; method in brief: as §3
[15] = molecular target: ALK tyrosine kinase receptor (Homo sapiens, UniProt Q9UM73); test: Inhibition of ALK (unknown origin) using poly (Glu, Tyr) 4:1 as substrate after 60 mins by ELISA; method in brief: as §3
[16] = molecular target: Tyrosine-protein kinase receptor UFO (Homo sapiens, UniProt P30530); test: Inhibition of AXL (unknown origin) using poly (Glu, Tyr) 4:1 as substrate after 60 mins by ELISA; method in brief: as §3
[17] = molecular target: Macrophage-stimulating protein receptor (Homo sapiens, UniProt Q04912); test: Inhibition of RON (unknown origin) using poly (Glu, Tyr) 4:1 as substrate after 60 mins by ELISA; method in brief: as §3
[18] = molecular target: T2, Hepatocyte growth factor receptor; test: Inhibition of c-Met (unknown origin) using poly (Glu, Tyr) 4:1 as substrate after 60 mins by ELISA

T2 sequence (P08581 whole entry): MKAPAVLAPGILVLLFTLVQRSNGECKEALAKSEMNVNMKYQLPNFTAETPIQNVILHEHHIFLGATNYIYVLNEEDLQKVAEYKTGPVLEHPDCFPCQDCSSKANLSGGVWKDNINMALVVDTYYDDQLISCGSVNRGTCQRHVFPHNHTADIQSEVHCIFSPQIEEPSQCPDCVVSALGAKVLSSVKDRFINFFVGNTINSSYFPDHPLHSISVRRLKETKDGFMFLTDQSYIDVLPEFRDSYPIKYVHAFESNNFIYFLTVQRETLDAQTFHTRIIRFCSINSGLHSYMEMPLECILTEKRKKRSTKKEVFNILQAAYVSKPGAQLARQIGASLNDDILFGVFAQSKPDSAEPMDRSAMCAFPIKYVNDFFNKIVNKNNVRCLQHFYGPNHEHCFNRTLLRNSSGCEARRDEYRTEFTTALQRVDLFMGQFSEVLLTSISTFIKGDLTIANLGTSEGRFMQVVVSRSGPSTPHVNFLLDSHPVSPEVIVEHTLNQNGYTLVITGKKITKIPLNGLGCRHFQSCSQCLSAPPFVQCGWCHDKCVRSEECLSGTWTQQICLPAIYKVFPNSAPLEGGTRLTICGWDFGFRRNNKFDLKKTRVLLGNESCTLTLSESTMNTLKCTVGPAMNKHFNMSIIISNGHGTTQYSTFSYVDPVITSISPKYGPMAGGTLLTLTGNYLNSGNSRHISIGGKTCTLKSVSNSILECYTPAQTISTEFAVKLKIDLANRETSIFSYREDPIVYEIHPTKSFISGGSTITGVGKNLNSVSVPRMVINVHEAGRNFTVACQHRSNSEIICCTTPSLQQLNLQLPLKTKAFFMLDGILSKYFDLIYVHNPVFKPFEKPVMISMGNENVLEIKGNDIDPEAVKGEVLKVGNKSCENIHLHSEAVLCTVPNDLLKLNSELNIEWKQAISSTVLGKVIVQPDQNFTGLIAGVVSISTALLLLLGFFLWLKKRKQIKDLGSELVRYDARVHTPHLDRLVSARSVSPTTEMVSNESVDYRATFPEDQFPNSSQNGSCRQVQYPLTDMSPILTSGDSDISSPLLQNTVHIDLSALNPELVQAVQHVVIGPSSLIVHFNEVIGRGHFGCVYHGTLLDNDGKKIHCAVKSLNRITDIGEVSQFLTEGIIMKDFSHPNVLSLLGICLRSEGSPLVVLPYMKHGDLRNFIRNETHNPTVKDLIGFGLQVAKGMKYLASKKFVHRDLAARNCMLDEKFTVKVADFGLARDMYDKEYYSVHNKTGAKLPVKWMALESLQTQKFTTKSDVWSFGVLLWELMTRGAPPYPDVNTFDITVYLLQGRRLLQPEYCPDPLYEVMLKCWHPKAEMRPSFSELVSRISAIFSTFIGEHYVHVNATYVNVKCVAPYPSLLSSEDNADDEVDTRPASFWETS
T1 sequence (F6ZDS4 whole entry partner, the tested form may be a part): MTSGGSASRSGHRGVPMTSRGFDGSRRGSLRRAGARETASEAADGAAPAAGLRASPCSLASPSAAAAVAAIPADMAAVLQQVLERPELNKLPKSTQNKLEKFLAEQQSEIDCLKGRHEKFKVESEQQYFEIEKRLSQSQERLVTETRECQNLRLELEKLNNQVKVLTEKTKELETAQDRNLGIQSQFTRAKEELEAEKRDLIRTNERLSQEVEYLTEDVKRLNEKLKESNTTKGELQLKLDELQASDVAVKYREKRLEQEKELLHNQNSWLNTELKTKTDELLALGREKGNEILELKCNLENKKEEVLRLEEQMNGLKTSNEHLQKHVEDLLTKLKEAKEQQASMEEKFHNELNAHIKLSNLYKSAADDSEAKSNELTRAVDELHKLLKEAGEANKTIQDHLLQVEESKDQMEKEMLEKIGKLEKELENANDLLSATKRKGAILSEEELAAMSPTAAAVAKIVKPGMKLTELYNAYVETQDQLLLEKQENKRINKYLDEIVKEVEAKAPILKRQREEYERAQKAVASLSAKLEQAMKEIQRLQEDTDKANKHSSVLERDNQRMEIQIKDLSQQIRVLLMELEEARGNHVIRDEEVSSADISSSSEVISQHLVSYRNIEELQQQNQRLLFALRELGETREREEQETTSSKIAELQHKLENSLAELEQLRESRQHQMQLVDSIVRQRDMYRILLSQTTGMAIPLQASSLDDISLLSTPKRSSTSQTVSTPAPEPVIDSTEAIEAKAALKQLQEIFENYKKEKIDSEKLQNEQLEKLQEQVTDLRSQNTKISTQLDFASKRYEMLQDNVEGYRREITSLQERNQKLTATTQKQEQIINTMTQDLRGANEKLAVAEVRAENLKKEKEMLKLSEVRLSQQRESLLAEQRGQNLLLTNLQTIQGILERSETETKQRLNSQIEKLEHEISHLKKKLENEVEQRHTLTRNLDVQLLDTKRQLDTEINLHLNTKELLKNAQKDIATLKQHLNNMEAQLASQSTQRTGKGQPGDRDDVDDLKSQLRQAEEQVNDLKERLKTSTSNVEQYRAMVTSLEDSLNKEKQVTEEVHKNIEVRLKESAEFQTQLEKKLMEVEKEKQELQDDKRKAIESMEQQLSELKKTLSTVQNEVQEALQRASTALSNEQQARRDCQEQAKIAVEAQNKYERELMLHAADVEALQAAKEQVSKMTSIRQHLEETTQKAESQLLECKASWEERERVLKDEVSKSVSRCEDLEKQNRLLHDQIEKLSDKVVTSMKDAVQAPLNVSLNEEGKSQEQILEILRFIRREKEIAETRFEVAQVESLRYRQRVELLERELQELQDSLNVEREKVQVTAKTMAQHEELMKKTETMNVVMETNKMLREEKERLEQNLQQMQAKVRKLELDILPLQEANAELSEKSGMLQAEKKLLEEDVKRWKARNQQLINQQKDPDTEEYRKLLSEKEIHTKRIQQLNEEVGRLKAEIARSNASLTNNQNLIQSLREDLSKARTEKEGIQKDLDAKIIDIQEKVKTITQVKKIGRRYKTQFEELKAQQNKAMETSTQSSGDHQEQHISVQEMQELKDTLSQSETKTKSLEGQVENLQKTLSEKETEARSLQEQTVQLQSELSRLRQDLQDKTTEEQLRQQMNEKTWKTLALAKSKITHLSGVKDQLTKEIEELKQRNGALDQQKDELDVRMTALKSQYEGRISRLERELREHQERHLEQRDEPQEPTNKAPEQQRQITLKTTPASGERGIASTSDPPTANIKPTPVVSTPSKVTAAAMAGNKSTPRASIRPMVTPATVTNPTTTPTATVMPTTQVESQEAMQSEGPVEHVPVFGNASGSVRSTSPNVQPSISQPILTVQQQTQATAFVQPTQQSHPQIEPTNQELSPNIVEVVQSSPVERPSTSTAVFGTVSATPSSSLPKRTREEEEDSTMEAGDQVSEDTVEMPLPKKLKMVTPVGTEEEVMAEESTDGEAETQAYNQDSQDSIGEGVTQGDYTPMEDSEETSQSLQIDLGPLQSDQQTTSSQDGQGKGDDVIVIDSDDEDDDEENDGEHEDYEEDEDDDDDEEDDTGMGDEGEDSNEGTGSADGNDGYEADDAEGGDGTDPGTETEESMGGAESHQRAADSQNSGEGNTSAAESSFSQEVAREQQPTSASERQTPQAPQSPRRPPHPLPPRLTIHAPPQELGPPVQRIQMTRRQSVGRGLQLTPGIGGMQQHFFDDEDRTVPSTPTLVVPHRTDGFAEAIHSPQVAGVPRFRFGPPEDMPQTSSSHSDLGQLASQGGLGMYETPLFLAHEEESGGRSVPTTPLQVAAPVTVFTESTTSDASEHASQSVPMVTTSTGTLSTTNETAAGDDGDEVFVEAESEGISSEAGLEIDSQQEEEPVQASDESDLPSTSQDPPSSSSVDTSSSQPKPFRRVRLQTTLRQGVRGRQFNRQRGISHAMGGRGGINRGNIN
T1 sequence (P16056 25-1379 limits assumed): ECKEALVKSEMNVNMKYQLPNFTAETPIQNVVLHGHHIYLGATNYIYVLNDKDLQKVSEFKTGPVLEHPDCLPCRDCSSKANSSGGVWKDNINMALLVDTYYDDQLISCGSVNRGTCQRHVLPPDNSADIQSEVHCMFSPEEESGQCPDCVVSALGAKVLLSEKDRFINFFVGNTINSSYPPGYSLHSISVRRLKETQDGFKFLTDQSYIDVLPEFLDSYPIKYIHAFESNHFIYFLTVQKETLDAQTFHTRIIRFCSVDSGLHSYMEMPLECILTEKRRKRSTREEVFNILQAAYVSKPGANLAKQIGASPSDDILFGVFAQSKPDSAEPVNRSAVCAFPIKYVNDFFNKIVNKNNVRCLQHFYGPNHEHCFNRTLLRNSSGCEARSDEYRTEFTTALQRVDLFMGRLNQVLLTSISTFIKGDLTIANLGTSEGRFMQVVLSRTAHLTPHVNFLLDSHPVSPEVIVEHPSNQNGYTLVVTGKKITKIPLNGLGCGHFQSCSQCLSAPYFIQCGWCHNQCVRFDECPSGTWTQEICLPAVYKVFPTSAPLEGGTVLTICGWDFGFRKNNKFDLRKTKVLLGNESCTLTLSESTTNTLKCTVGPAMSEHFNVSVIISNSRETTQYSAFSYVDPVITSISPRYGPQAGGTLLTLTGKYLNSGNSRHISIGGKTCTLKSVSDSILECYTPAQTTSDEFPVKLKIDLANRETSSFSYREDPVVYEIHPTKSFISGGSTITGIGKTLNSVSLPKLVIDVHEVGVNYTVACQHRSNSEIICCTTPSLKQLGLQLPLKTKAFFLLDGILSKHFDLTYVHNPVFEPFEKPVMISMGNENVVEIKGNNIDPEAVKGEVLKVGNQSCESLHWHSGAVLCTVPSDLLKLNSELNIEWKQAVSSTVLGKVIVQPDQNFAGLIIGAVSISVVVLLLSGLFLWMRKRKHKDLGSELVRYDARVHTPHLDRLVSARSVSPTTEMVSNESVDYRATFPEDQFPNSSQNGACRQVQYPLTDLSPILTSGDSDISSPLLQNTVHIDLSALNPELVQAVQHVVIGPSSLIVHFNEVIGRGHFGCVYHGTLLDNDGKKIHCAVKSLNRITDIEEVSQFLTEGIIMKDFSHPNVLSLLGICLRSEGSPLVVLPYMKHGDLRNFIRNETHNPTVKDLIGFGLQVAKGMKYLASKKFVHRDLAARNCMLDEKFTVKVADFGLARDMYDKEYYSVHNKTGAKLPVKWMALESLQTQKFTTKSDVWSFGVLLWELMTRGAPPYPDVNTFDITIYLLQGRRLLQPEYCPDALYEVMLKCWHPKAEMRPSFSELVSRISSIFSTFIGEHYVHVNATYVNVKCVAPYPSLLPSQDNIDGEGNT

inhibition [2]: Active
IC50 (HCT-116): 14300 nM
IC50 (SK-OV-3): 12700 nM
IC50 (MCF7): 11600 nM
IC50 (SNU-5): 190 nM
inhibition [4]: Active
inhibition [5]: Active
inhibition [6]: Active
inhibition [7]: Dose-dependent effect
inhibition [8]: Dose-dependent effect
inhibition [9]: Dose-dependent effect
inhibition [10]: Dose-dependent effect
IC50 [11]: > 1000 nM
IC50 [12]: > 1000 nM
IC50 (Ephrin type-B receptor 2): > 1000 nM
IC50 (Ephrin type-A receptor 2): > 1000 nM
IC50 [13]: > 1000 nM
IC50 [14]: > 1000 nM
IC50 [15]: 349 nM
IC50 [16]: 446 nM
IC50 [17]: 336 nM
IC50 [18]: 7.7 nM
SMILES: C[C@@H](Sc1cc(-c2cnn(C3CCNCC3)c2)cnc1N)c1c(Cl)ccc(F)c1Cl
inhibition in vivo at 100 mg/kg (NIH3T3 [1]): 45.5%
Activity (BaF3): 69.6%
Activity (MKN-45): 60.1%
IC50 (NIH3T3 [3]): 610 nM

Source: ChEMBL document CHEMBL2440064, “Synthesis and biological evaluation of 2-amino-5-aryl-3-benzylthiopyridine scaffold based potent c-Met inhibitors” (Bioorg Med Chem, 2013)
